From ChEMBL document CHEMBL3351268, “Synthesis, biological evaluation, and molecular modeling of new 3-(cyclopentyloxy)-4-methoxybenzaldehyde O-(2-(2,6-dimethylmorpholino)-2-oxoethyl) Oxime (GEBR-7b) related phosphodiesterase 4D (PDE4D) inhibitors” (J Med Chem, 2014)
The source made the active and inactive calls. No cut-off for these calls is given here.

Tests used:
[1] = target: T1, 3',5'-cyclic-AMP phosphodiesterase 4D (Homo sapiens, UniProt Q08499); assay: Inhibition of recombinant human PDE4D3 expressed in baculoviral system at 10 uM
In short: (§1)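 Recombinant PDE4 isoform enzyme activity measured with compound at 10 μM, in duplicate; result given as % inhibition relative to control activity. PDE4D3 is recombinant human, expressed in a baculoviral system.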

[2] = target: T1, 3',5'-cyclic-AMP phosphodiesterase 4D; assay: Inhibition of PDE4D3 (unknown origin) at 10 uM; in short: as §1
[3] = target: T1, 3',5'-cyclic-AMP phosphodiesterase 4D; assay: Inhibition of PDE4D1 (unknown origin) at 10 uM
[4] = target: T1, 3',5'-cyclic-AMP phosphodiesterase 4D; assay: Inhibition of PDE4D2 (unknown origin) at 10 uM
[5] = Cytotoxicity against human HTLA-230 cells at 100 uM after 24 hrs by lactate dehydrogenase release assay; format: cell-based; conditions: htla-230, 24 h
In short: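 HTLA human neuronal cells exposed 24 h to 100 μM test compound; cytotoxicity read as lactate-dehydrogenase release.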

[6] = target: T1, 3',5'-cyclic-AMP phosphodiesterase 4D; assay: Inhibition of recombinant human PDE4D3 expressed in baculoviral system
In short: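 Recombinant PDE4 isoform enzyme (PDE4D3: recombinant human, baculoviral expression) tested at five concentrations over 5 × 10−8–10−4 M, in duplicate. IC50 obtained by nonlinear regression of the inhibition curve with Hill equation fitting.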

[7] = target: T2, 3',5'-cyclic-AMP phosphodiesterase 4B (Homo sapiens, UniProt Q07343); assay: Inhibition of PDE4B2 (unknown origin) at 10 uM; in short: as §1
[8] = target: 3',5'-cyclic-AMP phosphodiesterase 4A (Homo sapiens) (UniProt P27815); assay: Inhibition of PDE4A4 (unknown origin) at 10 uM; in short: as §1
[9] = Genotoxicity against human HTLA-230 cells assessed as phosphorylation of histone H2AX at 100 uM after 24 hrs by Western blot analysis; format: toxicity, cell-based; conditions: htla-230, 24 h
Homo sapiens = species: Homo sapiens; assay: Selectivity ratio of IC50 PDE4B2 (unknown origin) for to IC50 for ecombinant human PDE4D3 expressed in baculoviral system
[10] = target: T2, 3',5'-cyclic-AMP phosphodiesterase 4B; assay: Inhibition of PDE4B2 (unknown origin)
[11] = target: T1, 3',5'-cyclic-AMP phosphodiesterase 4D; assay: Inhibition of PDE4D3 in human HTLA230 cells assessed as accumulation of intracellular cAMP pretreated at 100 uM for 10 min before forskolin addition measured after 20 mins by enzyme immunoassay; format: cell-based
In short: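 cAMP accumulation in HTLA cells treated 30 min with compound. Where indicated, forskolin was added during the last 20 min to raise basal cAMP. Intracellular cAMP measured by cAMP-specific enzymatic immunoassay.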

T2 sequence (Q07343 whole entry): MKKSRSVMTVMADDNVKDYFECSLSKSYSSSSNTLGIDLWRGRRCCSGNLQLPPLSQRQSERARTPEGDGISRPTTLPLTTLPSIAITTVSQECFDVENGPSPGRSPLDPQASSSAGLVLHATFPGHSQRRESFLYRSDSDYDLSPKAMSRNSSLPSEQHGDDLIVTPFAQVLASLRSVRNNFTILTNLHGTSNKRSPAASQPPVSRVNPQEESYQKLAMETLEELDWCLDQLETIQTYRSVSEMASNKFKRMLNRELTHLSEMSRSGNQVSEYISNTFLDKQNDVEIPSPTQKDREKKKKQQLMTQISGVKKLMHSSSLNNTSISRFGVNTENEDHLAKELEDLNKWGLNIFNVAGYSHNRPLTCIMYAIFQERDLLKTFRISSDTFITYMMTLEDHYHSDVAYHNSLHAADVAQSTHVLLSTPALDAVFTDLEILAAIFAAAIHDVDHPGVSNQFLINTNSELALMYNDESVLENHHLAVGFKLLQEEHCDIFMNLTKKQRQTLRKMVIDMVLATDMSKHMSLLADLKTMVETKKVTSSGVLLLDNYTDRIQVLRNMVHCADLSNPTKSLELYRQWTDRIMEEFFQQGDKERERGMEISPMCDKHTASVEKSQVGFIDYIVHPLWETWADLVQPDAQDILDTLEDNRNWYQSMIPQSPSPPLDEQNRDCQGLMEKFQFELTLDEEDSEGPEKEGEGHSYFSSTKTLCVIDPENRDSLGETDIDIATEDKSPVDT
Chain of 3',5'-cyclic-AMP phosphodiesterase 4A (Homo sapiens) (P27815 whole entry): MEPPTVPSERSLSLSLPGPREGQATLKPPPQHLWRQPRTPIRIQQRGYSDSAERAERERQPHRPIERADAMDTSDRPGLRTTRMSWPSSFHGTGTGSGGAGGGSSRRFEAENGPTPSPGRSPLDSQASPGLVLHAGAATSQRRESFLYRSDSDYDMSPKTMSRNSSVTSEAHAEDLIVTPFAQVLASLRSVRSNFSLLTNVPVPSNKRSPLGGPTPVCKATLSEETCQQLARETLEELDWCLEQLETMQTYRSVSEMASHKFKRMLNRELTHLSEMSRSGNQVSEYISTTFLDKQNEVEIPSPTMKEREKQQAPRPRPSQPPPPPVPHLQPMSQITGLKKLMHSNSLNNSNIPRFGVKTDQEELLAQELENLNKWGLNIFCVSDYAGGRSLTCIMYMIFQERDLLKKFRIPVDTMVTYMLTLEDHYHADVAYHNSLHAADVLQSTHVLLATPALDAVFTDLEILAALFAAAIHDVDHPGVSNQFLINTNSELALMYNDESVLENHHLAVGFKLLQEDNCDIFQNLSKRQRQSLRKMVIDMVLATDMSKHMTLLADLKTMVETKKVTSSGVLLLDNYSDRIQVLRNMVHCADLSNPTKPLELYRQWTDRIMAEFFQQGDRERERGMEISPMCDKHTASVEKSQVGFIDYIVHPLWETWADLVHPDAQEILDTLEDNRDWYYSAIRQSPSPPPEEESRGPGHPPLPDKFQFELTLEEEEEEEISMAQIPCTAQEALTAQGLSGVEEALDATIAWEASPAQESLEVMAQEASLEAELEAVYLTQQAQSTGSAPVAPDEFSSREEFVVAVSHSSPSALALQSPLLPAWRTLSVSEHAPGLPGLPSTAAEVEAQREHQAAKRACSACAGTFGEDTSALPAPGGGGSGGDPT
T1 sequence (Q08499 whole entry, canonical isoform): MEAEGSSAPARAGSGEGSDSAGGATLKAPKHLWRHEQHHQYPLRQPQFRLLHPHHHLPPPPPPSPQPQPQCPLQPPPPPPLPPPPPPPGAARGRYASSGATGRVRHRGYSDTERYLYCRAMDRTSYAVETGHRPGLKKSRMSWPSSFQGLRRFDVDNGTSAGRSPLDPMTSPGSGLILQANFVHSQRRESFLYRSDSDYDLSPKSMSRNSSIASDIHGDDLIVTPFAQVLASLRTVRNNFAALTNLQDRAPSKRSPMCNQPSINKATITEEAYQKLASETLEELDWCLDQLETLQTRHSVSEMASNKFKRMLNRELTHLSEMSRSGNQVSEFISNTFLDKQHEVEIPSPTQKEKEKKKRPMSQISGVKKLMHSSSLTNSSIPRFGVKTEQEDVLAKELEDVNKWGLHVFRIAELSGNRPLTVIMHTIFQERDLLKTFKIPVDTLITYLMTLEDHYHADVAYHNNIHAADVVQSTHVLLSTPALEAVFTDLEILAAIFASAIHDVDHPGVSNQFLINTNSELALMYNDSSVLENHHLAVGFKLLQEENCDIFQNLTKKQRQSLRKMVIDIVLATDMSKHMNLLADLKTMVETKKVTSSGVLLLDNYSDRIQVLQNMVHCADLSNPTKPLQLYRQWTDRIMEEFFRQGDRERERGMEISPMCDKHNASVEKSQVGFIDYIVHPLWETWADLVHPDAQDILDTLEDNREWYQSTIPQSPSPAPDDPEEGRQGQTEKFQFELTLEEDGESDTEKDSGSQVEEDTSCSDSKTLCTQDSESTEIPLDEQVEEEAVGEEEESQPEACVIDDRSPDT

Work on COc1ccc(C(=O)N2CCC(O)CC2)cc1OC1CCCC1 yielded an inhibition [1] of 20%.

For COc1ccc(C(=O)NN2CCOCC2)cc1OC1CCCC1, the inhibition [1] was 32%, the inhibition [2] was 32% and the inhibition [3] was 49%. For the same compound, the inhibition [4] was 32%.

COc1ccc(/C=N/OCC(O)CNN2CCOCC2)cc1OC1CCCC1 (stereo not given) showed an Activity [5] of 0.01%, an inhibition [1] of 56% and an inhibition [2] of 56%. For the same compound, the IC50 [6] was 1260 nM, the inhibition [7] was 34% and the inhibition [8] was 33%. For the same compound, the Activity [9] was “Non-toxic”.

Work on COc1ccc(C(=O)N2CCOCC2)cc1OC1CCCC1 yielded an inhibition [1] of 45%.

In the case of COc1cc([C@@H]2c3cc4c(cc3[C@@H](O[C@@H]3O[C@@H]5CO[C@@H](C)O[C@H]5[C@H](O)[C@H]3O)[C@H]3COC(=O)[C@H]23)OCO4)cc(OC)c1O [ETOPOSIDE], the Activity [9] is reported as “Toxic”.

COc1ccc(/C=C/C(=O)N2CCC(O)CC2)cc1OC1CCCC1 showed an inhibition [1] of 22%.

COc1ccc(/C=N/OCCC(=O)N2CC(C)OC(C)C2)cc1OC1CCCC1 (stereo not given) showed an inhibition [1] of 24%.

In the case of COc1ccc(C(=O)NN2CC(C)OC(C)C2)cc1OC1CCCC1 (stereo not given), the inhibition [1] is reported as 0%.

In the case of COc1ccc(/C=N/OCC(=O)N2CC(C)OC(C)C2)cc1OC1CCCC1 (stereo not given), the Activity [5] is reported as 0.14% and the Activity [9] is reported as “Non-toxic”.

For COc1ccc(/C=N/OCC(O)CNN2CC(C)OC(C)C2)cc1OC1CCCC1 (stereo not given), the Activity [5] was 0.75%, the Ratio IC50 (Homo sapiens) was 90 and the inhibition [1] was 80%. The inhibition [2] was 80%, the inhibition [3] was 65% and the IC50 [6] was 210 nM. It also gave an inhibition [7] of 51%, an inhibition [8] of 41% and an inhibition [4] of 74%. The Activity [9] was “Non-toxic” and the IC50 [10] was 18000 nM.

In the case of COc1ccc(/C=N/OCC(=O)N2CCC(O)CC2)cc1OC1CCCC1, the inhibition [1] is reported as 30%.

COc1ccc(CCC(=O)N2CCC(O)CC2)cc1OC1CCCC1 gave an inhibition [1] of 12%.

With COc1ccc(/C=N/OCC(CN2CCC(OC(C)=O)CC2)OC(C)=O)cc1OC1CCCC1 (stereo not given) the inhibition [1] was 12%.

With COc1ccc(/C=N/OCCC(=O)N2CCOCC2)cc1OC1CCCC1 the inhibition [1] was 49%.

With COc1ccc(CCC(=O)N2CC(C)OC(C)C2)cc1OC1CCCC1 (stereo not given) the inhibition [1] was 10%.

In the case of COc1ccc(/C=C/C(=O)N2CC(C)OC(C)C2)cc1OC1CCCC1 (stereo not given), the inhibition [1] is reported as 16%.

With COc1ccc(CCC(=O)N2CCOCC2)cc1OC1CCCC1 the inhibition [1] was 7%.

With COc1ccc(/C=C/C(=O)N2CCOCC2)cc1OC1CCCC1 the inhibition [1] was 25%.

Compound COc1ccc(/C=N/OCC(O)CN2CCC(O)CC2)cc1OC1CCCC1 (stereo not given) has an Activity [5] of 1.2%, an inhibition [1] of 65% and an inhibition [2] of 65%. For the same compound, the IC50 [6] was 1790 nM, the inhibition [11] was “Active” and the inhibition [7] was 5%. For the same compound, the inhibition [8] was 10% and the Activity [9] was “Non-toxic”.

For COc1ccc(/C=N/N2CCOCC2)cc1OC1CCCC1, the Activity [5] was 0.04%, the Ratio IC50 (Homo sapiens) was 2.6 and the inhibition [1] was 83%. For the same compound, the inhibition [2] was 83%, the inhibition [3] was 75% and the IC50 [6] was 660 nM. It also gave an inhibition [7] of 62%, an inhibition [8] of 41% and an inhibition [4] of 62%. For the same compound, the Activity [9] was “Non-toxic” and the IC50 [10] was 1600 nM.

With COc1ccc(/C=N/N2CC(C)OC(C)C2)cc1OC1CCCC1 (stereo not given) the Activity [5] was 0.01%, the inhibition [1] was 75% and the inhibition [2] was 75%. It also gave an inhibition [3] of 68%, an IC50 [6] of 1550 nM and an inhibition [7] of 47%. The inhibition [8] was 29%, the inhibition [4] was 53% and the Activity [9] was “Non-toxic”.

Compound COc1ccc(C(=O)N2CC(C)OC(C)C2)cc1OC1CCCC1 (stereo not given) has an inhibition [1] of 31%, an inhibition [2] of 31% and an inhibition [3] of 18%. It also gave an inhibition [4] of 9%.
